Measurements reported in ChEMBL document CHEMBL3286393 (J Med Chem, 2014).

How the values were obtained:
[1] = target: Prostaglandin G/H synthase 1 (Homo sapiens, UniProt P23219); experiment: Inhibition of COX1-mediated […] in human platelets assessed as residual activity by measuring formation of 12-HHT from arachidonic acid preincubated at 10 uM for 5 mins measured after 5 mins by RP-HPLC analysis relative to control; values are per cent of control
Monocyte [2] = experiment: Inhibition of 11-HETE formation in LPS-stimulated human monocytes preincubated for 15 mins before arachidonic acid substrate addition measured after 30 mins by UPLC-MS/MS analysis; type: functional, cell-based
In short: (§1)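 Fresh human monocytes (adherence-isolated, >85% CD14+; 5 × 10⁶/well) primed with LPS 1 μg/mL for 24 h. Washed, 15 min preincubation, then 2.5 μM A23187 plus 20 μM arachidonic acid for 30 min. Eicosanoids extracted and measured by UPLC-MS/MS, normalized to PGB1 as relative intensities. Two to three independent experiments.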

Monocyte [3] = experiment: Inhibition of thromboxane B2 formation in LPS-stimulated human monocytes preincubated for 15 mins before arachidonic acid substrate addition measured after 30 mins by UPLC-MS/MS analysis; type: functional, cell-based
In short: as §1

[4] = target: T1, Polyunsaturated fatty acid lipoxygenase ALOX15 (Homo sapiens, UniProt P16050); experiment: Inhibition of 15-LO-mediated 15-HETE formation in LPS-stimulated human monocytes preincubated for 15 mins before arachidonic acid substrate addition measured after 30 mins by UPLC-MS/MS analysis; type: cell-based
T1 sequence (P16050 whole entry): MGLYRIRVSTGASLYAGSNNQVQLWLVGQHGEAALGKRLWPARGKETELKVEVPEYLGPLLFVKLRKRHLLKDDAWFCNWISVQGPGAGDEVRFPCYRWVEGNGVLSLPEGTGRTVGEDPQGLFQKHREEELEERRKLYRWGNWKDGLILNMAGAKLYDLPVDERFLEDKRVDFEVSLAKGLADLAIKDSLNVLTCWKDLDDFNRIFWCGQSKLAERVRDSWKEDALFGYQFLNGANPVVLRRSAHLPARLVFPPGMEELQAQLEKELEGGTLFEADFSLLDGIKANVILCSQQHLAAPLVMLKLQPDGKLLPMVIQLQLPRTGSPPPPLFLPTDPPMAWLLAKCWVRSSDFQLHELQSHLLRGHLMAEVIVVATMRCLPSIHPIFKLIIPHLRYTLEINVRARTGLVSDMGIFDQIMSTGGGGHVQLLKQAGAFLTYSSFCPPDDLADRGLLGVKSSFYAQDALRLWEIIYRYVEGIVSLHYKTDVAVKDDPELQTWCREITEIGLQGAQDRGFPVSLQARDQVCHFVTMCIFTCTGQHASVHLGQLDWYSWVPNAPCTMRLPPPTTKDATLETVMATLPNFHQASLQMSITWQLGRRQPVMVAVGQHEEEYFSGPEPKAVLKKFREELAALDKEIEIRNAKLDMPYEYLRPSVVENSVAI

[5] = target: T2, Prostaglandin G/H synthase 2 (Homo sapiens, UniProt P35354); experiment: Inhibition of COX2-mediated PGD2 formation in LPS-stimulated human monocytes preincubated for 15 mins before arachidonic acid substrate addition measured after 30 mins by UPLC-MS/MS analysis; type: cell-based
T2 sequence (P35354 whole entry): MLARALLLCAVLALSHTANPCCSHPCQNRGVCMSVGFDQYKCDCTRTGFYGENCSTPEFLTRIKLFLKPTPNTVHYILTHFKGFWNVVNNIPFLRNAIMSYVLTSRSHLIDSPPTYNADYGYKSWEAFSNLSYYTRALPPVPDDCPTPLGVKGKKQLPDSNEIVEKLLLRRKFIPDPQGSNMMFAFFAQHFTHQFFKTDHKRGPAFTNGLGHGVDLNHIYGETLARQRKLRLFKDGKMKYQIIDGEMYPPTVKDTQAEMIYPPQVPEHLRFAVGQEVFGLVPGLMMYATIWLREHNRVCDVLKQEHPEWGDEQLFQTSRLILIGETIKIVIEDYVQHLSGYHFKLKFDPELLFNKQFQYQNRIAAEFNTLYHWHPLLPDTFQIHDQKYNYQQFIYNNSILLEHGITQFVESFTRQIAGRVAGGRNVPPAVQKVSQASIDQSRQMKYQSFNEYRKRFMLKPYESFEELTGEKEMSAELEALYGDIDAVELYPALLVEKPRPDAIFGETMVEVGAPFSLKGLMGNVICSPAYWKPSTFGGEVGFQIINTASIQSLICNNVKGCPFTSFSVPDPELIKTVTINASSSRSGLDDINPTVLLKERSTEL

Sequence of Prostaglandin G/H synthase 1 (P23219 whole entry): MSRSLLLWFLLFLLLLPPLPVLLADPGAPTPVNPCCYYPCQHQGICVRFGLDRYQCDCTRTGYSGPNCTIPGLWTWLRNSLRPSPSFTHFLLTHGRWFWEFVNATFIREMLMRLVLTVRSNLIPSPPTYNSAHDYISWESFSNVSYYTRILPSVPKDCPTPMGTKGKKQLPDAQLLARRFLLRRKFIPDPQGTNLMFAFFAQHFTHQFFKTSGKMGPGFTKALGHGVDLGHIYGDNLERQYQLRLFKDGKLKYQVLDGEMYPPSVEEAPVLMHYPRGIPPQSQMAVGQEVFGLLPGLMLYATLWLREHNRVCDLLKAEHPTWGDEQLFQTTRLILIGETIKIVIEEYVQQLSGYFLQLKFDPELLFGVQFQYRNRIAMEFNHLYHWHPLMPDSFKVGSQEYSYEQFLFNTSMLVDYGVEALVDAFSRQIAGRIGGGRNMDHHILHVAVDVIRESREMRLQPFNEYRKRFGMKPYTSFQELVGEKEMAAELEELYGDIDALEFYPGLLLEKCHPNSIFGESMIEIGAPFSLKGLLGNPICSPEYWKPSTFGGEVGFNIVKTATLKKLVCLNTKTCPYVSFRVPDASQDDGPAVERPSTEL

**Q.** For COc1cc(/C=C/c2cc(/C=C/c3ccc(O)c(OC)c3)[nH]n2)ccc1O [CURCUMIN PYRAZOLE], which residual activity [1] is on record?
**A.** The residual activity was 82.3%.

**Q.** With COc1cc(/C=C/C(=O)CC(=O)/C=C/c2ccc(O)c(OC)c2)ccc1O [CURCUMIN] as the molecule, how does the IC50 (Monocyte [2]) read?
**A.** The IC50 was 1.2 µM.

**Q.** What about the IC50 (Monocyte [3]) of the same molecule?
**A.** The IC50 was 1.2 µM.

**Q.** And the IC50 [4]?
**A.** The IC50 was 1.2 µM.

**Q.** With COc1cc(/C=C/c2cc(/C=C/c3cc(CC=C(C)C)c(O)c(OC)c3)[nH]n2)cc(CC=C(C)C)c1O as the molecule, how does the IC50 [5] read?
**A.** The IC50 was > 10 µM.
